Assay results taken from ChEMBL document CHEMBL1137155, “Identification of [(naphthalene-1-carbonyl)-amino]-acetic acid derivatives as nonnucleoside inhibitors of HCV NS5B RNA dependent RNA polymerase” (Bioorg Med Chem Lett, 2004).

Tests used:
[1] = molecular target: RNA-directed RNA polymerase (Hepacivirus hominis, UniProt O39930); test: Inhibitory concentration against HCV NS5B RNA dependent RNA polymerase
Summary of the method: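 Enzyme: recombinant C-terminally truncated NS5B from genotype 1b, BK strain. Inhibitor was pre-incubated with the enzyme for 15 min. An RNA template, NTPs and [α-32P]GTP were then added, and the reaction ran for 2 h at room temperature. Product RNA was collected by filtration, and incorporated radioactivity was measured by scintillation counting.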

DNA polymerase beta = DNA polymerase beta (Homo sapiens, UniProt P06746); test: Inhibitory concentration against human beta polymerase

Chain of RNA-directed RNA polymerase (O39930 whole entry, the tested form may be a part): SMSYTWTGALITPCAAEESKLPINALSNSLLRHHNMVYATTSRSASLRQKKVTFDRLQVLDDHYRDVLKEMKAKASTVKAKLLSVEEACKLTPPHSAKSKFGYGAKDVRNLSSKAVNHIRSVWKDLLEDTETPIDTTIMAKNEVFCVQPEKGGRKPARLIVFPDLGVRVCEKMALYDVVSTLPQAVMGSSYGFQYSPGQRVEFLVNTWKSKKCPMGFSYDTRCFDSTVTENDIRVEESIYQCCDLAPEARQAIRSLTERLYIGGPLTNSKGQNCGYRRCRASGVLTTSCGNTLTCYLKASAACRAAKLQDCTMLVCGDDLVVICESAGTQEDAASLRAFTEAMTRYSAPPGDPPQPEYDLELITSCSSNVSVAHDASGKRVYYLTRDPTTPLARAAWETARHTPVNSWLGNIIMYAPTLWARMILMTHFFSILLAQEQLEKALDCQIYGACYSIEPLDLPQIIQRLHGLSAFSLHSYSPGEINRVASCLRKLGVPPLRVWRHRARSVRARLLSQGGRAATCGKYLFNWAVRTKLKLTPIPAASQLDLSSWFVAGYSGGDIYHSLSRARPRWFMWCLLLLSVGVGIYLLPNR

SMILES: COc1ccc2ccccc2c1C(=O)NC(CC(=O)O)C(=O)O (stereo unspecified)
- IC50 [1]: > 10000 nM

SMILES: COc1ccc2c(C(=O)NC(CC(=O)O)C(=O)O)c(F)ccc2c1C(F)(F)F (stereo unspecified)
- IC50 [1]: 2100 nM

SMILES: COc1ccc2c(C(=O)N(C)CC(=O)O)c(Cl)ccc2c1C(F)(F)F
- IC50 [1]: 5100 nM

SMILES: COc1ccc2c(C(=O)NC(CC(=O)O)C(=O)O)cccc2c1C(F)(F)F (stereo unspecified)
- IC50 [1]: 1300 nM

SMILES: COC(=O)N(CC(=O)O)C(=O)c1c(Cl)ccc2c(C(F)(F)F)c(OC)ccc12
- IC50 [1]: 5000 nM
- IC50 (DNA polymerase beta): > 100 µM

SMILES: C=CCOC(=O)N(CC(=O)O)C(=O)c1c(Br)ccc2c(C(F)(F)F)c(OC)ccc12
- IC50 [1]: 3300 nM

SMILES: COc1ccc2c(C(=O)N(C)CC(=O)O)c(Br)ccc2c1C(F)(F)F
- IC50 [1]: 2000 nM

SMILES: COc1ccc2c(C(=O)N(CC(=O)O)C(=O)OCC(C)C)c(Br)ccc2c1C(F)(F)F
- IC50 [1]: 7700 nM

SMILES: CCCOC(=O)N(CC(=O)O)C(=O)c1c(Br)ccc2c(C(F)(F)F)c(OC)ccc12
- IC50 [1]: 4900 nM

SMILES: COc1ccc2c(C(=O)NC(CCC(=O)O)C(=O)O)c(Br)ccc2c1C(F)(F)F (stereo unspecified)
- IC50 [1]: 120 nM

SMILES: COc1ccc2c(C(=O)NC(CCC(=O)O)C(=O)O)cccc2c1C(F)(F)F (stereo unspecified)
- IC50 [1]: 490 nM

SMILES: COC(=O)N(CCC(=O)O)C(=O)c1c(Br)ccc2c(C(F)(F)F)c(OC)ccc12
- IC50 [1]: > 10000 nM

SMILES: COC(=O)N(CC(=O)O)C(=O)c1c(OC)ccc2c(C(F)(F)F)c(OC)ccc12
- IC50 [1]: 11300 nM

SMILES: COc1ccc2c(C(=O)NC(CC(=O)O)C(=O)O)c(Br)ccc2c1C(F)(F)F (stereo unspecified)
- IC50 [1]: 910 nM

SMILES: COC(=O)N(CC(=O)O)C(=O)c1c(Br)ccc2c(C(F)(F)F)c(OC)ccc12
- IC50 [1]: 1400 nM

SMILES: COC(=O)N(CC(=O)O)C(=O)c1c(F)ccc2c(C(F)(F)F)c(OC)ccc12
- IC50 [1]: 15200 nM

SMILES: COc1ccc2c(C(=O)N(CC(=O)O)C(=O)OCC(C)(C)C)c(Br)ccc2c1C(F)(F)F
- IC50 [1]: 6400 nM

SMILES: COc1ccc2c(C(=O)NC(CCC(=O)O)C(=O)O)cccc2c1Br (stereo unspecified)
- IC50 [1]: 590 nM

SMILES: COc1ccc2c(C(=O)NC(CCC(=O)O)C(=O)O)c(F)ccc2c1C(F)(F)F (stereo unspecified)
- IC50 [1]: 1400 nM

SMILES: C#CCOC(=O)N(CC(=O)O)C(=O)c1c(Br)ccc2c(C(F)(F)F)c(OC)ccc12
- IC50 [1]: 2900 nM

SMILES: CCOC(=O)N(CC(=O)O)C(=O)c1c(Br)ccc2c(C(F)(F)F)c(OC)ccc12
- IC50 [1]: 3100 nM

SMILES: COC(=O)N(CC(=O)O)C(=O)c1c(-c2ccc(Cl)cc2)ccc2c(C(F)(F)F)c(OC)ccc12
- IC50 [1]: > 20000 nM

SMILES: COc1ccc2c(C(=O)N(CC(=O)O)CC(=O)O)cccc2c1C(F)(F)F
- IC50 [1]: 900 nM

SMILES: COc1ccc2c(C(=O)NC(CC(=O)O)C(=O)O)cccc2c1Br (stereo unspecified)
- IC50 [1]: 1200 nM

SMILES: COC(=O)N(CC(=O)O)C(=O)c1cccc2c(C(F)(F)F)c(OC)ccc12
- IC50 [1]: > 26000 nM
